Measurements as given in the M2OR odorant receptor database.

The compounds below were run against T1, OR2M3 (Homo sapiens) (UniProt Q8NG83). Details: stereoisomer not certain.
T1 sequence (whole entry): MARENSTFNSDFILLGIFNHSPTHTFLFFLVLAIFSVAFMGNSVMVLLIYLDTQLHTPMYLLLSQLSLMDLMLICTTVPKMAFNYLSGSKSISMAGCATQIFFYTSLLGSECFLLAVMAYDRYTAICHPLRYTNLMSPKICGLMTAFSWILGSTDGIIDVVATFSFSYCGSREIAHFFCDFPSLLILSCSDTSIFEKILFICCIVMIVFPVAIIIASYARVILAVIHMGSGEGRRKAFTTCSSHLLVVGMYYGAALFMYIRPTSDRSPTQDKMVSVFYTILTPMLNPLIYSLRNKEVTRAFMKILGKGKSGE
Procedure, shortened: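 Transient luciferase assays in mammalian cell lines were common, though methods varied by source. The values come from published papers and their supplementary material, with extra details from the original authors when needed. Responsive refers to a measured signal the original authors judged statistically different from baseline, and non-responsive (inactive) to the remainder.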
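Note: active if original authors judged signal statistically different from baseline.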

| Structure (SMILES) | odorant receptor agonist call |
| --- | --- |
| OCCc1ccccc1 | inactive |
| CC1=CCC(C(C)(C)S)CC1 (stereo unspecified) | inactive |
| CC=O | inactive |
| CC(C)CCO | inactive |
| O=C(O)CCc1ccccc1 | inactive |
| CCc1ccc(O)c(OC)c1 | inactive |
| C=CC(=O)CC | inactive |
| CSCCCO | inactive |
| CSCCC=O | inactive |
| COc1nccnc1C(C)C | inactive |
| CC(=O)C(C)O (stereo unspecified) | inactive |
| CCOC(=O)c1ccccc1 | inactive |
| COCCC(C)(C)S | inactive |
| CCCCC=CC=CC=O | inactive |
| CCCCC1OC(=O)CC1C (stereo unspecified) | inactive |
| CCCCC1CCC(=O)O1 (stereo unspecified) | inactive |
| CCC=CCCC=CCO | inactive |
| Cc1occc1S | inactive |

| Structure (SMILES) | odorant receptor agonist call |
| --- | --- |
| OCC=Cc1ccccc1 | inactive |
| CCCCC(C)CCC(=O)O (stereo unspecified) | inactive |
| COC(=O)C(C)C | inactive |
| CCCC1CCCC(=O)O1 (stereo unspecified) | inactive |
| CCOC(=O)CCC(C)C | inactive |
| CCOC(=O)CC(C)C | inactive |
| CC=Cc1ccc(OC)cc1 | inactive |
| CC(=O)C1=NCCS1 | inactive |
| CC(=O)c1ccccc1N | inactive |
| C=CC(=C)CCC=C(C)C | inactive |
| C=CC(O)CCCCC (stereo unspecified) | inactive |
| CCCSSSCCC | inactive |
| CCCCCC1CCCC(=O)O1 (stereo unspecified) | inactive |
| CC(S)C(C)CO (stereo unspecified) | active |
| CCCSSCCC | inactive |
| CCC(S)C(C)=O (stereo unspecified) | inactive |
| C=Cc1ccc(O)c(OC)c1 | inactive |
| CC(=O)CC(C)(C)S | inactive |
